Data as given in ChEMBL document CHEMBL1944532, “Synthesis and evaluation of anticancer activity of some novel 6-aryl-2-(p-sulfamylphenyl)-pyridazin-3(2H)-ones” (Eur J Med Chem, 2012).
Active and inactive are the calls of the source. The calls are words filed in the database; no cut-off is given here.

How the values were obtained:
[1] = system: DU-145; test: Cytotoxicity against human DU145 cells assessed as cell growth at 10 uM after 48 hrs by SRB assay; assay type: functional; conditions: DU-145, 48 h, read-out: Activity
Procedure, shortened: (§1)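 NCI primary single-dose screen at 10^-5 M against the ~60 human tumour cell line panel. Cells grown in RPMI-1640 with 5% fetal calf serum and 2 mM L-glutamine and pre-incubated 24 h before compound addition. Compound added from DMSO solution with 48 h exposure. Growth read by sulforhodamine B protein staining.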

[2] = system: OVCAR-3; test: Antitumor activity against human OVCAR3 cells implanted in mouse dosed qd for 4 days by formazan dye-based hollow fiber assay; assay type: functional, organism-based
Procedure, shortened: (§2)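 Cells grown inside polyvinylidene fluoride hollow fibers; each line implanted into both intraperitoneal and subcutaneous compartments in mice. Compound given ip at two doses on a QD x 4 schedule. Fibers then recovered and viable cell mass measured by formazan dye conversion. Scored 2 per dose giving ≥50% reduction in viable cell mass (%T/C 50).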

[3] = system: Hs-578T; test: Cytotoxicity against human Hs578T cells after 48 hrs by SRB assay; assay type: functional
Procedure, shortened: (§3)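 NCI ~60-line panel in RPMI-1640 with 5% fetal calf serum and 2 mM L-glutamine, pre-incubated 24 h. Compound in DMSO tested at five 10-fold concentrations (10^-4 to 10^-8 M) with 48 h continuous exposure. Growth measured by sulforhodamine B protein assay. GI50 (50% net growth inhibition), TGI (total inhibition) and LC50 (50% net cell death) derived from dose-response.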

[4] = system: SNB-75; test: Cytotoxicity against human SNB75 cells after 48 hrs by SRB assay; assay type: functional; conditions: SNB-75, 48 h
Procedure, shortened: (§4)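 NCI 60-cell-line five-dose screen. Cells were grown in 1640 medium with 5% fetal calf serum and 2 mM L-glutamine, with inoculum density set by cell line, and pre-incubated 24 h. Compound in DMSO was added at 10^-4 to 10^-8 M (10-fold steps) with 48 h continuous exposure. Growth was read by SRB protein assay, and GI50, TGI and LC50 were derived from dose-response.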

[5] = system: SK-MEL-5; test: Cytotoxicity against human SK-MEL-5 cells after 48 hrs by SRB assay; assay type: functional; conditions: SK-MEL-5, 48 h; procedure, shortened: as §4
[6] = system: NCI-H522; test: Cytotoxicity against human NCI-H522 cells after 48 hrs by SRB assay; assay type: functional; conditions: NCI-H522, 48 h
Procedure, shortened: (§5)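 NCI five-dose screen on the ~60-line human tumor panel. Cells grown in RPMI-1640 with 5% fetal calf serum and 2 mM L-glutamine, seeded at line-dependent density and preincubated 24 h. Compound added from DMSO at 10-fold dilutions from 10^-4 to 10^-8 M, continuous exposure 48 h. Growth read by sulforhodamine B protein stain. GI50, TGI and LC50 derived per line.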

[7] = system: PC-3; test: Cytotoxicity against human PC3 cells assessed as cell growth at 10 uM after 48 hrs by SRB assay; assay type: functional; conditions: PC-3, 48 h, read-out: Activity
Procedure, shortened: (§6)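 NCI primary single-dose screen at 10^-5 M against the full panel of about 60 human tumor cell lines. Cells were in RPMI-1640 with 5% fetal calf serum and 2 mM L-glutamine and preincubated 24 h. Compound was given in DMSO with 48 h exposure. Growth was estimated by sulforhodamine B protein assay.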

[8] = system: SW-620; test: Cytotoxicity against human SW620 cells after 48 hrs by SRB assay; assay type: functional; conditions: SW-620, 48 h; procedure, shortened: as §4
[9] = system: HT-29; test: Cytotoxicity against human HT-29 cells after 48 hrs by SRB assay; assay type: functional; conditions: HT-29, 48 h; procedure, shortened: as §3
[10] = system: UACC-62; test: Antitumor activity against human UACC62 cells implanted in mouse dosed qd for 4 days by formazan dye-based hollow fiber assay; assay type: functional, organism-based; procedure, shortened: as §2
[11] = system: SK-MEL-28; test: Cytotoxicity against human SK-MEL-28 cells after 48 hrs by SRB assay; assay type: functional; conditions: SK-MEL-28, 48 h; procedure, shortened: as §4
[12] = system: T47D; test: Cytotoxicity against human T47D cells after 48 hrs by SRB assay; assay type: functional; procedure, shortened: as §4
[13] = system: HCC 2998; test: Cytotoxicity against human HCC2998 cells assessed as cell growth at 10 uM after 48 hrs by SRB assay; assay type: functional; conditions: HCC 2998, 48 h, read-out: Activity; procedure, shortened: as §1
[14] = system: RPMI-8226; test: Cytotoxicity against human RPMI8226 cells assessed as cell growth at 10 uM after 48 hrs by SRB assay; assay type: functional; conditions: RPMI-8226, 48 h, read-out: Activity; procedure, shortened: as §6
[15] = system: Malme-3M; test: Cytotoxicity against human MALME-3M cells assessed as cell growth at 10 uM after 48 hrs by SRB assay; assay type: functional; conditions: read-out: Activity; procedure, shortened: as §6
[16] = system: COLO 205; test: Cytotoxicity against human COLO205 cells after 48 hrs by SRB assay; assay type: functional; conditions: COLO 205, 48 h; procedure, shortened: as §3
[17] = system: HCT-116; test: Cytotoxicity against human HCT116 cells assessed as cell growth at 10 uM after 48 hrs by SRB assay; assay type: functional; conditions: HCT-116, 48 h, read-out: Activity; procedure, shortened: as §1
[18] = system: SR; test: Cytotoxicity against human SR cells after 48 hrs by SRB assay; assay type: functional; procedure, shortened: as §4
[19] = system: K562; test: Cytotoxicity against human K562 cells assessed as cell growth at 10 uM after 48 hrs by SRB assay; assay type: functional; conditions: K562, 48 h, read-out: Activity; procedure, shortened: as §1
[20] = system: OVCAR-8; test: Cytotoxicity against human OVCAR8 cells after 48 hrs by SRB assay; assay type: functional; conditions: OVCAR-8, 48 h; procedure, shortened: as §5
[21] = system: NCI-H23; test: Antitumor activity against human NCI-H23 cells implanted in mouse dosed qd for 4 days by formazan dye-based hollow fiber assay; assay type: functional, organism-based; procedure, shortened: as §2
[22] = system: KM12; test: Cytotoxicity against human KM12 cells after 48 hrs by SRB assay; assay type: functional; conditions: KM12, 48 h; procedure, shortened: as §5
[23] = system: SF-539; test: Cytotoxicity against human SF539 cells assessed as cell growth at 10 uM after 48 hrs by SRB assay; assay type: functional; conditions: SF-539, 48 h, read-out: Activity; procedure, shortened: as §6
[24] = system: HOP-62; test: Cytotoxicity against human HOP62 cells assessed as cell growth at 10 uM after 48 hrs by SRB assay; assay type: functional; conditions: HOP-62, 48 h, read-out: Activity; procedure, shortened: as §1

CCc1ccc(-c2ccc(=O)n(-c3ccc(S(N)(=O)=O)cc3)n2)cc1
growth at 10 µM [1]: 59.6% | Activity [2]: inactive | LC50 (50% net cell kill) [3]: > 100000 nM | GI50 ([3]; read-out: GI50): 1030 nM | GI50 ([3]; read-out: pGI50 (converted)): 1020 nM | TGI ([3]; read-out: pTGI (converted)): 17000 nM | LC50 [4]: > 100000 nM | GI50 ([4]; read-out: GI50): 1760 nM | GI50 ([4]; read-out: pGI50 (converted)): 1740 nM | TGI ([4]; read-out: pTGI (converted)): 28800 nM | LC50 [5]: > 100000 nM | GI50 ([5]; read-out: GI50): 453 nM | GI50 ([5]; read-out: pGI50 (converted)): 457 nM | TGI ([5]; read-out: pTGI (converted)): 7590 nM | LC50 [6]: > 100000 nM | GI50 ([6]; read-out: GI50): 96.6 nM | GI50 ([6]; read-out: pGI50 (converted)): 95.5 nM | TGI ([6]; read-out: pTGI (converted)): 631 nM | growth at 10 µM [7]: 35% | LC50 [8]: > 100000 nM | GI50 ([8]; read-out: GI50): 454 nM | GI50 ([8]; read-out: pGI50 (converted)): 457 nM | TGI ([8]; read-out: pTGI): > 100000 nM | LC50 [9]: > 100000 nM | GI50 ([9]; read-out: GI50): 436 nM | GI50 ([9]; read-out: pGI50 (converted)): 437 nM | TGI ([9]; read-out: pTGI): > 100000 nM | Activity [10]: inactive | LC50 [11]: > 100000 nM | GI50 ([11]; read-out: GI50): 1370 nM | GI50 ([11]; read-out: pGI50 (converted)): 1380 nM | TGI ([11]; read-out: pTGI): > 100000 nM | LC50 [12]: > 100000 nM | GI50 ([12]; read-out: GI50): 2560 nM | GI50 ([12]; read-out: pGI50 (converted)): 2570 nM | TGI ([12]; read-out: pTGI): > 100000 nM | growth at 10 µM [13]: 53.9% | growth at 10 µM [14]: -29.9% | growth at 10 µM [15]: 35.6% | LC50 [16]: > 100000 nM | GI50 ([16]; read-out: GI50): 976 nM | GI50 ([16]; read-out: pGI50 (converted)): 977 nM | TGI ([16]; read-out: pTGI (converted)): 30900 nM | growth at 10 µM [17]: 16.8% | LC50 [18]: > 100000 nM | GI50 ([18]; read-out: GI50): 88.7 nM | GI50 ([18]; read-out: pGI50 (converted)): 89.1 nM | TGI ([18]; read-out: pTGI (converted)): 490 nM | growth at 10 µM [19]: 11% | LC50 [20]: > 100000 nM | GI50 ([20]; read-out: GI50): 11000 nM | GI50 ([20]; read-out: pGI50 (converted)): 11000 nM | TGI ([20]; read-out: pTGI): > 100000 nM | Activity [21]: inactive | LC50 (50% lethal concentration) [22]: > 100000 nM | GI50 ([22]; read-out: GI50): 486 nM | GI50 ([22]; read-out: pGI50 (converted)): 490 nM | TGI ([22]; read-out: pTGI): > 100000 nM | growth at 10 µM [23]: 43.6% | growth at 10 µM [24]: 59.9%
